Source: ChEMBL document CHEMBL1125887, “Nucleosides and nucleotides. 94. Radical deoxygenation of tert-alcohols in 1-(2-C-alkylpentofuranosyl) pyrimidines: synthesis of (2'S)-2'-deoxy-2'-C-methylcytidine, an antileukemic nucleoside” (J Med Chem, 1991)
≈ marks a conversion by molar mass, not a printed value.

Legend:
[1] = test system: L1210; experiment: Concentration required for 50% inhibition of cell growth of L1210 leukemic cell lines in mouse.; format: functional, cell-based
Method in brief: (§1)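 MTT growth assay: each tumor cell line seeded at 1 × 10^4 cells/well and incubated with or without test compound for 72 h. MTT was then added and OD at 570 nm was read. % inhibition = [1 − OD(sample well)/OD(control well)] × 100. IC50 is the concentration in μg/mL giving 50% inhibition of cell growth.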

[2] = test system: CCRF-CEM; experiment: Concentration required for 50% inhibition of cell growth of CCRF CEM leukemic cell lines in human.; format: functional, cell-based; method in brief: as §1
[3] = test system: HL-60; experiment: Concentration required for 50% inhibition of cell growth of HL60 leukemic cell lines in human.; format: functional, cell-based; method in brief: as §1
[4] = test system: KATO III stomach cancer cell line; experiment: Concentration required for 50% inhibition of human […] carcinoma KATO III solid cell lines.; format: functional, cell-based; method in brief: as §1
[5] = test system: MOLT-4; experiment: Concentration required for 50% inhibition of cell growth of MOLT-4 leukemic cell lines in human.; format: functional, cell-based; method in brief: as §1
[6] = test system: PC10; experiment: Concentration required for 50% inhibition of human lung squamous cell carcinoma PC10 solid cell lines.; format: functional, cell-based; method in brief: as §1
[7] = test system: PC-14; experiment: Concentration required for 50% inhibition of human lung squamous cell carcinoma PC14 solid cell lines.; format: functional, cell-based; method in brief: as §1
[8] = test system: SW480; experiment: Concentration required for 50% inhibition of human […] carcinoma SW 480 solid cell lines.; format: functional, cell-based; method in brief: as §1
[9] = test system: TE-2; experiment: Concentration required for 50% inhibition of human […] squamous cell carcinoma TE2 solid cell lines.; format: functional, cell-based; method in brief: as §1
[10] = test system: U-937; experiment: Concentration required for 50% inhibition of cell growth of U937 leukemic cell lines in human.; format: functional, cell-based; method in brief: as §1
[11] = test system: K562; experiment: Concentration required for 50% inhibition of cell growth of K562 leukemic cell lines in human.; format: functional, cell-based
Method in brief: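 Tumour cells seeded at 1 × 10^4/well were grown with or without test compound for 72 h. MTT was then added and OD at 570 nm read. % inhibition = [1 − OD(sample)/OD(control)] × 100. IC50 is the concentration in μg/mL giving 50% growth inhibition.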

[12] = test system: T-24; experiment: Concentration required for 50% inhibition of human bladder transitional-cell carcinoma T24 solid cell lines.

## C[C@@H]1[C@H](O)[C@@H](CO)O[C@H]1n1ccc(N)nc1=O
[1]
  IC50: 40 µg/mL (≈ 166 µM)

## C[C@H]1[C@H](O)[C@@H](CO)O[C@H]1n1ccc(N)nc1=O
[2]
  IC50: 0.15 µg/mL (≈ 0.622 µM)
[3]
  IC50: 0.65 µg/mL (≈ 2.69 µM)
[4]
  IC50: > 100 µg/mL
[1]
  IC50: 0.26 µg/mL (≈ 1.08 µM)
[5]
  IC50: 0.032 µg/mL (≈ 0.133 µM)
[6]
  IC50: 81.8 µg/mL (≈ 339 µM)
[7]
  IC50: > 100 µg/mL
[8]
  IC50: > 100 µg/mL
[9]
  IC50: > 100 µg/mL
[10]
  IC50: 0.38 µg/mL (≈ 1.58 µM)
[11]
  IC50: 2.2 µg/mL (≈ 9.12 µM)
[12]
  IC50: 1.1 µg/mL (≈ 4.56 µM)

## C[C@]1(O)[C@H](O)[C@@H](CO)O[C@H]1n1ccc(N)nc1=O
[1]
  IC50: > 100 µg/mL

## C[C@@]1(O)[C@H](O)[C@@H](CO)O[C@H]1n1ccc(N)nc1=O
[1]
  IC50: 12 µg/mL (≈ 46.6 µM)

## Cc1cn([C@@H]2O[C@H](CO)C(O)[C@H]2C)c(=O)[nH]c1=O (some centres not stated)
[1]
  IC50: 32 µg/mL (≈ 125 µM)

## CC[C@@H]1C(O)[C@@H](CO)O[C@H]1n1ccc(N)nc1=O (some centres not stated)
[1]
  IC50: > 100 µg/mL

## Nc1ccn([C@@H]2O[C@H](CO)[C@@H](O)[C@@H]2O)c(=O)n1 [CYTARABINE]
[3]
  IC50: > 0.1 µg/mL
[4]
  IC50: > 100 µg/mL
[6]
  IC50: > 100 µg/mL
[7]
  IC50: > 100 µg/mL
[8]
  IC50: > 100 µg/mL
[9]
  IC50: > 100 µg/mL
[10]
  IC50: 0.31 µg/mL (≈ 1.27 µM)
[12]
  IC50: > 100 µg/mL

## O=c1[nH]cc(F)c(=O)[nH]1 [FLUOROURACIL]
[6]
  IC50: > 100 µg/mL
[11]
  IC50: 3.8 µg/mL (≈ 29.2 µM)
